Data taken from the M2OR odorant receptor database.
Positions count from the first letter of the chain named.

Tests used:
Settings in all cases: stereoisomer not certain
OR2T34 (Homo sapiens) = target: T1, OR2T34 (Homo sapiens) (UniProt Q8NGX1)
T1 sequence (whole entry): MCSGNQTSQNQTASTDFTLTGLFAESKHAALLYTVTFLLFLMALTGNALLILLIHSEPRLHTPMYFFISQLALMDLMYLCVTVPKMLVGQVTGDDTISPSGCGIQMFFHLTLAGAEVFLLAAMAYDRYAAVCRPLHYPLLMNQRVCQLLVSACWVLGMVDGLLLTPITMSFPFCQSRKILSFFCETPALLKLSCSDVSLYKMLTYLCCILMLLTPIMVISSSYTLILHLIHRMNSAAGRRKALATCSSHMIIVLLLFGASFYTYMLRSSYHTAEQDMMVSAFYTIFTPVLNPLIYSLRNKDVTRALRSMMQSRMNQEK
Procedure, shortened: (§1)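 Whether a receptor–molecule pair is responsive (active) rests on the original authors' judgment that its measured signal was statistically different from baseline. Pairs without that judgment are non-responsive (inactive). Sources used varied assay methods, commonly transient luciferase assays in mammalian cell lines.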

OR2T4 (Homo sapiens) = target: T2, OR2T4 (Homo sapiens) (UniProt Q8NH00)
T2 sequence (whole entry): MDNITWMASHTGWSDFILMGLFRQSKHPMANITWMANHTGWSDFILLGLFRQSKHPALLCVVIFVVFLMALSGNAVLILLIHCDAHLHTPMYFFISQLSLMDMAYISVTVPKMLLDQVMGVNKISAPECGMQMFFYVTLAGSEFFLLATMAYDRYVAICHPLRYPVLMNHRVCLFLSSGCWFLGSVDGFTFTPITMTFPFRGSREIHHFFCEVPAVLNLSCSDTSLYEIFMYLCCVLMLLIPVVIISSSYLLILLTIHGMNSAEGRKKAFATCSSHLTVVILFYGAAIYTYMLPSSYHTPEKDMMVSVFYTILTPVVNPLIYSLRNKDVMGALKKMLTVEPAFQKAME
Procedure, shortened: as §1

OR2T3 R298C = test system: T3, OR2T3 R298C
T3 sequence (whole entry): T1 sequence (whole entry) with H109Y, M202T, T204M, T214A, R239H, R267P, R298C
Procedure, shortened: as §1

OR2T3 Y109H = test system: T4, OR2T3 Y109H
T4 sequence (whole entry): T1 sequence (whole entry) with M202T, T204M, T214A, R239H, R267P
Procedure, shortened: as §1

OR2T33 (Homo sapiens) = target: T5, OR2T33 (Homo sapiens) (UniProt Q8NG76)
T5 sequence (whole entry): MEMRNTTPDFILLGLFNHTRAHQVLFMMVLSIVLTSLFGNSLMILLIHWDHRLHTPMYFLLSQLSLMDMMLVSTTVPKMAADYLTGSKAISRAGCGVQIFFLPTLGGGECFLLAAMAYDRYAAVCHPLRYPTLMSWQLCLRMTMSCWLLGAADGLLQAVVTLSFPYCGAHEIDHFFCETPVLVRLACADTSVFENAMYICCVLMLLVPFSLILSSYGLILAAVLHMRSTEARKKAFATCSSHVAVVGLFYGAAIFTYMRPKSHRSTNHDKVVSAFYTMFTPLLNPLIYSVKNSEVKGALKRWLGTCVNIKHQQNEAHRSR
Procedure, shortened: as §1

OR2T35 (Homo sapiens) = target: T6, OR2T35 (Homo sapiens) (UniProt Q8NGX2)
T6 sequence (whole entry): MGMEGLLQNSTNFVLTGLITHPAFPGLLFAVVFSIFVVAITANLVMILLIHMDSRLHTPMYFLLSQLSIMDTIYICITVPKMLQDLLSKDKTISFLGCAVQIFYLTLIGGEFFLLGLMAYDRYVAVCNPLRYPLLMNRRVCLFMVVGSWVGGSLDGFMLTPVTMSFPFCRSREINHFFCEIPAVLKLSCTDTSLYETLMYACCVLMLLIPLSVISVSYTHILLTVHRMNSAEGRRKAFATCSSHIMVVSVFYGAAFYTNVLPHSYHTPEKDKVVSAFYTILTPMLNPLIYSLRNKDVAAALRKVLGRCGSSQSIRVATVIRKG
Procedure, shortened: as §1

OR2T5 (Homo sapiens) = target: T7, OR2T5 (Homo sapiens) (UniProt Q6IEZ7)
T7 sequence (whole entry): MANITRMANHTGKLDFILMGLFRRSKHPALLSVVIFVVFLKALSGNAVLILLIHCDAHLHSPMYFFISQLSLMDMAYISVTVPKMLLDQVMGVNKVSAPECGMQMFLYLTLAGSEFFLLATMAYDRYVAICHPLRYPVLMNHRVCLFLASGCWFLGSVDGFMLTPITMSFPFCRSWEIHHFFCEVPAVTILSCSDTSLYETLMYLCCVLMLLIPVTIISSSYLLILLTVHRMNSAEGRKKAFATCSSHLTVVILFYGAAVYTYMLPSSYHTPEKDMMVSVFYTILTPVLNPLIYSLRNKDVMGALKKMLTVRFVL
Procedure, shortened: as §1

OR2T5 K13R K41M G45E = test system: T8, OR2T5 K13R K41M G45E
T8 sequence (whole entry): T7 sequence (whole entry) with K13R, K41M, G45E
Procedure, shortened: as §1

OR2T6 (Homo sapiens) = target: T9, OR2T6 (Homo sapiens) (UniProt Q8NHC8)
T9 sequence (whole entry): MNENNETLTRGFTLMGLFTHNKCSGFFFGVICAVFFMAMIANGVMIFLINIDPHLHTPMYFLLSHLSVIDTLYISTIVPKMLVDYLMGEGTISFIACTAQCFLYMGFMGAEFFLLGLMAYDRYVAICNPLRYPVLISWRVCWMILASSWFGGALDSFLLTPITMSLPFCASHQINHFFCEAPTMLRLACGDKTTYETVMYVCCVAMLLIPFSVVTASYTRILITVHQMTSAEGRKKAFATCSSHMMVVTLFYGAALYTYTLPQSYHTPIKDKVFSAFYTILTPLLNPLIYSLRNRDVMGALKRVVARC
Procedure, shortened: as §1

OR2T5 K13R L134F = test system: T10, OR2T5 K13R L134F
T10 sequence (whole entry): T7 sequence (whole entry) with K13R, L134F
Procedure, shortened: as §1

Measured: odorant receptor agonist call;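 further: active if original authors judged signal statistically different from baseline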

COc1ccc(C)cc1
inactive: OR2T34 (Homo sapiens)

COC1CC2CC1C1CC(C=O)CC21 (configuration not stated)
inactive: OR2T34 (Homo sapiens)

CC1=CCC2CC1C2(C)C (configuration not stated)
active: OR2T4 (Homo sapiens)
inactive: OR2T34 (Homo sapiens)

CCCCCCC=CCCC=O
inactive: OR2T3 R298C | OR2T3 Y109H | OR2T33 (Homo sapiens) | OR2T34 (Homo sapiens) | OR2T35 (Homo sapiens) | OR2T4 (Homo sapiens) | OR2T5 (Homo sapiens) | OR2T5 K13R K41M G45E | OR2T6 (Homo sapiens)

CCC=C(C)C(O)CCCCC (configuration not stated)
inactive: OR2T34 (Homo sapiens)

C=CC(C)(CCC=C(C)C)OC(C)=O (configuration not stated)
inactive: OR2T34 (Homo sapiens)

CCCC(C)C(=O)OCC (configuration not stated)
inactive: OR2T34 (Homo sapiens)

CC(C)(C)C1CCCCC1OCCCCO (configuration not stated)
inactive: OR2T34 (Homo sapiens)

CC1CCCCCCCCCCCCC(=O)C1 (configuration not stated)
inactive: OR2T33 (Homo sapiens) | OR2T34 (Homo sapiens) | OR2T35 (Homo sapiens) | OR2T4 (Homo sapiens) | OR2T5 (Homo sapiens) | OR2T6 (Homo sapiens)

OCc1ccccc1
inactive: OR2T34 (Homo sapiens)

CC(CO)CS (configuration not stated)
inactive: OR2T33 (Homo sapiens) | OR2T34 (Homo sapiens) | OR2T35 (Homo sapiens) | OR2T4 (Homo sapiens) | OR2T5 (Homo sapiens) | OR2T6 (Homo sapiens)

CC1=C(O)C(=O)C(C)O1 (configuration not stated)
inactive: OR2T3 R298C | OR2T3 Y109H | OR2T33 (Homo sapiens) | OR2T34 (Homo sapiens) | OR2T35 (Homo sapiens) | OR2T4 (Homo sapiens) | OR2T5 (Homo sapiens) | OR2T5 K13R K41M G45E | OR2T5 K13R L134F | OR2T6 (Homo sapiens)

C=CC(C)(O)CCC=C(C)CCC=C(C)C (configuration not stated)
inactive: OR2T34 (Homo sapiens)

CCCCC1CCC(=O)O1 (configuration not stated)
inactive: OR2T34 (Homo sapiens)

CCC(=O)C=CC1C(C)=CCCC1(C)C (configuration not stated)
inactive: OR2T34 (Homo sapiens)

CC=CC(=O)C1C(C)=CCCC1(C)C (configuration not stated)
active: OR2T34 (Homo sapiens)

CCC1OC(=O)C(O)=C1C (configuration not stated)
inactive: OR2T3 R298C | OR2T3 Y109H | OR2T33 (Homo sapiens) | OR2T34 (Homo sapiens) | OR2T35 (Homo sapiens) | OR2T4 (Homo sapiens) | OR2T5 (Homo sapiens) | OR2T5 K13R K41M G45E | OR2T5 K13R L134F | OR2T6 (Homo sapiens)

CCCC(S)CCOC(C)=O (configuration not stated)
inactive: OR2T3 R298C | OR2T3 Y109H | OR2T33 (Homo sapiens) | OR2T34 (Homo sapiens) | OR2T35 (Homo sapiens) | OR2T4 (Homo sapiens) | OR2T5 (Homo sapiens) | OR2T5 K13R K41M G45E | OR2T5 K13R L134F | OR2T6 (Homo sapiens)

CC(C)CCCC(C)(C)O
inactive: OR2T34 (Homo sapiens)

CC(=O)C=CC1=C(C)CCCC1(C)C
inactive: OR2T34 (Homo sapiens)

CC1=NC(C)C(C)S1 (configuration not stated)
inactive: OR2T3 R298C | OR2T3 Y109H | OR2T33 (Homo sapiens) | OR2T34 (Homo sapiens) | OR2T35 (Homo sapiens) | OR2T4 (Homo sapiens) | OR2T5 (Homo sapiens) | OR2T5 K13R K41M G45E | OR2T5 K13R L134F | OR2T6 (Homo sapiens)

CC(=O)OCc1ccccc1
inactive: OR2T34 (Homo sapiens)
